Laboratory results from article PMC9804870 (Clinical Pharmacology in Drug Development, 2022).
Values belong to the compound of their own block, whether it stands above or below them.

How the values were obtained:
BTK = conditions: cited from earlier work
[1] = dose range of 75–250 mg; dose‐proportional; cited from earlier work
[2] = high permeability, low solubility; reduced solubility at higher pH; cited from earlier work
Study 1 = format: in vivo; conditions: human, plasma, oral, 100 mg
Summary of the method: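 Healthy subjects, four-sequence crossover: 100 mg tablet or capsule fasted (>10 h). Period 3: tablet 30 min after high-fat meal (800–1000 calories), or fasted 2 h after 20 mg PPI following PPI 20 mg BID days −3 to −1. Plasma sampled predose to 24 h. Parent and metabolite by LC-MS/MS (1–1000, 5–5000 ng/mL). t½ noncompartmental (linear up log down).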

gastric pH = conditions: cited from earlier work
CYP3A = conditions: has been reported; ref not given; cited from earlier work

Structure (SMILES): CC#CC(=O)NCCCC(=O)c1nc(-c2ccc(C(=O)Nc3ccccn3)cc2)c2c(N)nccn12 [ACP‐5862]
- Potency with respect to BTK inhibition, less than acalabrutinib (BTK): 50%

- half-life (Study 1): 120 to 180 min
Structure (SMILES): CC#CC(=O)N1CCC[C@H]1c1nc(-c2ccc(C(=O)Nc3ccccn3)cc2)c2c(N)nccn12 [Acalabrutinib]
- Dose linearity of pharmacokinetics [1]: linear pharmacokinetics
- Biopharmaceutical Classification System class [2]: class II

Structure (SMILES): COCCCOc1ccnc(C[S+]([O-])c2nc3ccccc3[nH]2)c1C (stereo not shown) [Rabeprazole]
- Time needed to achieve maximum suppression of gastric pH (gastric pH): 3 days
- CYP3A inhibition in vitro (CYP3A): weak inhibitor

Structure (SMILES): COc1ccc2[nH]c([S+]([O-])Cc3ncc(C)c(OC)c3C)nc2c1 (stereo not shown) [omeprazole]
- Time needed to achieve maximum suppression of gastric pH (gastric pH): 5 days
